Data taken from ChEMBL document CHEMBL4513216, “Probing the Open Global Health Chemical Diversity Library for Multistage-Active Starting Points for Next-Generation Antimalarials” (ACS Infect Dis, 2020).

experiment: Toxicity liver stage against HepG2, at 10uM; format: cell-based; set-up: test concentration 10 uM, cell line HepG2-A16-CD81EGFP; conditions: human, HepG2-A16-CD81EGFP cells; read-out: INHIBITION
Outline: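 Uninfected HepG2-A16-CD81EGFP cells, 3 × 10^3 per well, 1536-well, plated on prespotted compound at 10 μM final, parasite-free screening media added to match infected plates; puromycin 10 μM positive, DMSO 0.5% negative; run in parallel with 48 h PbLuc assay at 37 °C, 5% CO2; viability by CellTiter-Glo luminescence, normalized to controls.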

| SMILES | cytotoxicity at 10 µM [%] |
| --- | --- |
| CC(C)(C)Oc1ccc(NCC(=O)NCc2ccco2)cc1 | 2.21 |
| CN(C)C(=O)C1CN(c2ccncn2)CCN(C2CCOCC2)C1 (stereo not drawn) | -0.621 |
| Cc1nnc(-c2cccc(C#N)c2)n1C1CCN(C2CC2)C1=O (stereo not drawn) | -11.8 |
| COc1ccc(-n2ccc(C(=O)N(CCN(C)C)C(C)C)n2)cc1 | -3.29 |
| O=C(CCN1C[C@@H]2CC[C@H]1CN(c1ncccn1)C2)NCc1ccco1 | -1.18 |
| CC(Nc1nc(-c2ccncc2)nc2c1CCNC2)c1ccccc1 (stereo not drawn) | -9.94 |
| CCOC(=O)C1(Cc2cccc(OC)c2)CCN(Cc2ncc[nH]2)CC1 | -7.82 |
| CC(C)=CCN1CCN(C(=O)c2cc(C(C)C)on2)[C@H]2CS(=O)(=O)C[C@H]21 | 3.54 |
| CC(C)NC(=O)COc1nc(C(C)C)no1 | -3.34 |
| CC(Cn1ccnc1)NC(=O)NCCc1cccnc1 (stereo not drawn) | -12.1 |
| CS(=O)(=O)NCc1cnc2n1CCN(Cc1ccsc1)CC2 | -7.96 |
| N#Cc1cc(N2CCC(S(N)(=O)=O)CC2)c2ccccc2n1 | -5.03 |
| Cc1ccc(S(=O)(=O)NC[C@H]2OC[C@@H](NCc3ccccn3)[C@@H]2O)cc1 | -52.5 |
| CC(C)C(=O)N(C)Cc1nc(N2CCCC2)ncc1-c1ccncc1 | 6.54 |
| CCc1ncc2c(n1)CN(CC(O)COc1ccc(C#N)cc1)CC2 (stereo not drawn) | -7.65 |
| O=C1NCCN1C1CCN(Cc2nc(-c3ccccc3)no2)CC1 | 30.3 |
| CCOc1ncccc1CNC(=O)N1CCC(n2cncn2)CC1 | -1.26 |
| Cc1cc(C(=O)N2CC[C@@H]3CN(S(C)(=O)=O)CCO[C@@H]3C2)c(C)o1 | 3.52 |
| CCOC1COC2(CCN(S(=O)(=O)c3cccc(C)c3)CC2)C1 (stereo not drawn) | -79.8 |
| Cc1ccc(N2CCC(C(O)Cc3ccccc3)CC2)nn1 (stereo not drawn) | -3.43 |
| CC(Oc1ccccc1C(F)(F)F)C(=O)NCC(=O)N1CCCC1 (stereo not drawn) | 5.12 |
| O=C(NC1CC1)C1CCN(c2nc3nc[nH]c(=O)c3s2)CC1 | -6.5 |

| SMILES | cytotoxicity at 10 µM [%] |
| --- | --- |
| Cc1noc(C)c1-c1ccnc(C2CCN(C3CCOCC3)CC2)c1 | -28.7 |
| Cc1csc(N2CCCN(C(=O)c3ccoc3C)CC2)n1 | -8.45 |
| Cc1nn(C)c(C)c1C1CCCN1C(=O)c1cnc2onc(C)c2c1 (stereo not drawn) | -8.48 |
| CC(C)S(=O)(=O)C(C)C(=O)NCc1ccccc1COc1ccccc1 (stereo not drawn) | 12.1 |
| Cn1c(C2CC2)nc2c1CCN(CCc1ccccn1)C2 | 4.59 |
| COCCCN1C(=O)CC[C@H]2CN(Cc3cc4ccccc4o3)CC[C@H]21 | 23.8 |
| CC(C)C(NCc1ccc(Cn2cncn2)cc1)c1ccc(F)cn1 (stereo not drawn) | -0.593 |
| Fc1ccc(CN2C[C@@H]3OCCN(CC4CCCO4)[C@@H]3C2)cc1 (stereo partly drawn) | -86.3 |
| CC(=O)N1CCn2cc(CNC(=O)c3cccn3C)nc2C1 | 1.88 |
| CCc1noc(CN(C)C(=O)c2ccccc2-c2ncn[nH]2)n1 | 16.7 |
| CC(C)CCNC(=O)C1CCCN1C(=O)Nc1cccc(F)c1 (stereo not drawn) | -1.04 |
| CS(=O)(=O)c1cc(Cl)cnc1C1CCCN(C(=O)C2CCOCC2)C1 (stereo not drawn) | 4.34 |
| O=C1NCCN2CCN(C(=O)Nc3ccc(-c4ccccc4)cc3)CC12 (stereo not drawn) | -119 |
| CC(C)C(C)NC(=O)c1ncn2c1CN(C)S(=O)(=O)c1ccccc1-2 (stereo not drawn) | -132 |
| COc1cc(CNCCc2cc(F)cc3c2OCOC3)cc(OC)c1 | -1.51 |
| COc1ccccc1NC(=O)NCCCn1nc2ccccn2c1=O | -18 |
| CC(Nc1nc(-c2ccccc2)nc2c1CCNCC2)c1cccnc1 (stereo not drawn) | -0.587 |
| Cn1cc(CN2C[C@@H]3COC[C@@H](C(=O)N4CCCCO4)[C@@H]3C2)cn1 | -1.57 |
| CO[C@H]1CN(C(=O)OC(C)(C)C)CC1NCc1cccn1C (stereo partly drawn) | -44 |
| O=C(Nc1cccnc1)[C@H]1CN(Cc2ccco2)C[C@H]2OCC[C@@H]12 | -114 |
| NC(=O)c1ccc(OCCCN2CCC3(CC2)OCCCC3O)cc1 (stereo not drawn) | -1.18 |
| Nc1cc(C(=O)N2CCC(Oc3cccc(C(F)(F)F)c3)CC2)ccn1 | -7.03 |

| SMILES | cytotoxicity at 10 µM [%] |
| --- | --- |
| CCC(CO)NC(=O)NCc1cc(C#N)ccc1F (stereo not drawn) | -1.22 |
| O=C(NCc1cccnc1)[C@H]1C[C@@H]2CCN(c3ccncn3)C[C@H]2O1 | 7.95 |
| Cc1cnc(CCN(C)C(=O)c2ccc(O)nc2C)s1 | -1.56 |
| CC1(C)CN(CC(F)(F)F)CCN1CC(N)=O | 9.92 |
| Cn1cnc(S(=O)(=O)NCCCN2CCCCCC2=O)c1Cl | -15.6 |
| Cc1nc(NCC(O)CN2CCCCCC2)c2c(C)noc2n1 (stereo not drawn) | -5.78 |
| Cc1cccc(N2CCN(CCCNC(=O)c3nccn3C)CC2)c1 | -0.679 |
| Cc1cc(C(=O)N2CCc3nc(C4CCCN4)ncc3C2)cs1 (stereo not drawn) | 2.56 |
| Cc1ccc(CN2CCC3(CC2)CCN(Cc2ccoc2)CC3)cc1 | 3.47 |
| O=C(NCN1CCc2ccccc2C1)c1cnccn1 | 20.2 |
| Cc1cc(C(F)(F)F)nc(CNC(=O)CCC2CCCN(C)C2)n1 (stereo not drawn) | -53.9 |
| Cc1cnc(CN2CCOC(CNc3cccnn3)C2)cn1 (stereo not drawn) | -5.15 |
| COc1cccc(-n2ccc3nc(N4CCCC4)ncc3c2=O)c1 | 5.92 |
| CCN(CC(=O)Nc1cc(C(C)(C)C)no1)Cc1ccc(Cl)s1 | 6.13 |
| Cc1ccc(Cl)c(CN2CCN(C)C(C(=O)O)C2)c1F (stereo not drawn) | -0.0679 |
| CN(C)[C@@H]1CCN(C(=O)c2ccsc2)[C@H]1Cc1cnn(C)c1 | -6.18 |
| O=C(c1nn(-c2ccccc2F)cc1O)N1CCCSCC1 | -0.0414 |
| O=S(=O)(N1CCOCC1)N1CCCC1Cn1cccn1 (stereo not drawn) | -8.18 |
| O=C(NCc1cn2c(n1)CN(CC1CCOCC1)CC2)C1CCC1 | -12.1 |
| CCc1ccc(S(=O)(=O)N2Cc3c(CN(C)C)nn(C)c3C2)cc1 | -106 |
| c1cnc(NCc2noc3c2CN(CCN2CCCC2)CC3)nc1 | -7.36 |
| COc1ccc(OC)c(C(=O)N2CCCCC2Cn2cccn2)c1 (stereo not drawn) | -0.677 |

| SMILES | cytotoxicity at 10 µM [%] |
| --- | --- |
| CC(C)c1nc(C2CCCNC2)no1 (stereo not drawn) | 0.684 |
| O=C(Cc1ccc2c(c1)OCO2)N1CCN(c2cnccn2)CC1 | -5.51 |
| CCN(Cc1ccc(O)c(C(=O)O)c1)CC1CCCO1 (stereo not drawn) | 3.9 |
| O=C(Nc1cccnc1-n1cc(Cl)cn1)C1CC1 | -42.7 |
| CC(C)NS(=O)(=O)c1cc(C(=O)O)cc(-c2ccccc2CN(C)C)c1 | 6.41 |
| CCc1nnc2n1CCN(CCC(=O)Nc1sccc1C#N)C2 | -23 |
| COc1cccc([C@@H](C)n2ccnc2-c2cc3n(n2)CCNC3)c1 | 3.09 |
| CN(C)CC(=O)N1CCN(CC(O)c2ccc(F)cc2)CC1 (stereo not drawn) | -9.11 |
| COCCN1CCC(CNC(=O)C2(c3ccccc3)CCC2)C1 (stereo not drawn) | -5.36 |
| O=C(CCOc1ccccc1Cl)N1CCN(c2cnccn2)CC1 | -29.2 |
| Cc1ccc(N2CCCC(N3CCN(CC(F)F)CC3)C2=O)cc1 (stereo not drawn) | 1.66 |
| Cc1ccc2cc(C(=O)NCCN3CCS(=O)(=O)CC3)c(C)nc2c1 | 10.5 |
| C[C@@H]1CN(C(=O)C2(N3CCCCC3)Cc3ccccc3C2)C[C@H](C)O1 | -0.238 |
| CS(=O)(=O)NCCC(=O)N1CCN(S(=O)(=O)c2ccc(Br)cc2)CC1 | -29.6 |
| CC(C)NC(=O)N1CC[C@@H]2[C@@H]1CC(=O)N2Cc1cccnc1 | 4.67 |
| O=C(CCS(=O)(=O)C1CCCC1)NCc1ccccc1Cn1cncn1 | -4.9 |
| Cc1nc(C)n(CC2CCCN2CC(=O)NCCc2ccsc2)n1 (stereo not drawn) | 0.932 |
| NC(=O)C1(c2cnccn2)CCCN1Cc1ccc(Cl)cc1 (stereo not drawn) | -0.085 |
| COc1ccc([C@@H]2CN(C(=O)CCCc3cn[nH]c3)C[C@H]2N(C)C)cc1 | -2.31 |
| COc1ccc(CN(C)CC(=O)Nc2ccc3[nH]c(=O)[nH]c3c2)cc1F | 5.97 |
| Cc1ncc(CNC(=O)Nc2cc(C(F)(F)F)c[nH]c2=O)s1 | -10.2 |
| c1coc(-c2nnc(CN3CCCC3Cn3cncn3)o2)c1 (stereo not drawn) | -5.46 |

| SMILES | cytotoxicity at 10 µM [%] |
| --- | --- |
| O=C(C1CCOC1)N1CC[C@@H](O)[C@@H]1Cc1ccccc1 (stereo partly drawn) | 9.34 |
| CCc1ccc(CN2C[C@@H]3COC[C@H](NS(C)(=O)=O)[C@@H]3C2)o1 | -2.01 |
| Cc1cc(NCC(C)C)ccc1C(=O)N(C)C | 9.86 |
| CCOCC(=O)Nc1cccc(Oc2ccccn2)c1 | -2.41 |
| Cc1nc(CNC(=O)c2ccc3c(c2)nc(N2CCOCC2)n3C)cs1 | -1.76 |
| O=C(c1ccc(NC2CC2)nc1)N1CCCC(n2cccn2)C1 (stereo not drawn) | -12.2 |
| CC(C)c1nccn1C1CCCN(C(=O)c2cnn(C)c2C2CC2)C1 (stereo not drawn) | -5.5 |
| CC(C)NCc1cccnc1N1CCN(c2ccccn2)CC1 | -3.85 |
| COc1ccc(C(=O)NCc2ccon2)cc1F | 0.824 |
| CNC(=O)c1cc2c(nc1NCC1CC1)CCN(S(=O)(=O)C1CC1)CC2 | -13.3 |
| CCS(=O)(=O)N1C[C@@H]2CN(Cc3ccco3)CCO[C@@H]2C1 | -122 |
| CNc1snc(C)c1C(=O)N1CCCC(n2ccnc2C(C)C)C1 (stereo not drawn) | 1.66 |
| O=C(C1CCOC1)N1Cc2ccccc2OC2(CCOCC2)C1 (stereo not drawn) | 1.32 |
| O=C(c1cc[nH]n1)N(Cc1ccc(F)cc1)CC1CC1 | -10.8 |
| Cn1ccc(C(=O)N2CCC[C@]3(C[C@@H](OCc4ccccn4)CO3)C2)n1 | 0.333 |
| COCCN1CCC(C(=O)N(C)CCOc2ccc(C)cc2Cl)C1 (stereo not drawn) | 13.4 |
| O=C(O)CCCC(=O)NCC1(O)CCN(c2ccnc3cccnc23)C1 (stereo not drawn) | 5.09 |
| COCCN1CCCn2cnc(CNC3CCCC3)c2C1 | 4.92 |
| CCn1ncc(CN2C[C@@H]3CCCN3C[C@H]2CCSC)c1C | -19.1 |
| N[C@@H](Cc1c[nH]cn1)C(=O)N1CCC(Oc2ccc(Cl)cc2)CC1 | -2.13 |
